# ChEMBL document CHEMBL1154422, “First characterization of heterogeneous resistance to imipenem in invasive nontypeable Haemophilus influenzae isolates” (2007)
# Activity calls are given as the source filed them. No cut-off for these calls is given here.
# Tests used:
# Haemophilus influenzae [1] = experiment: Antimicrobial activity against imipenem-susceptible invasive nontypeable Haemophilus influenzae isolate 251 by Etest; assay type: functional
# In short: (§1)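 Etest MIC on Haemophilus test medium (HTM) agar plates following CLSI guidelines, with a high inoculum (3 × 10^8 to 4 × 10^8 CFU/ml). Strains were maintained on Vitox-supplemented chocolate agar at 37°C with 5% CO2. H. influenzae ATCC 49247 and ATCC 10211 served as quality controls. Interpretation used CLSI breakpoints.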
# Haemophilus influenzae [2] = experiment: Antimicrobial activity against imipenem-susceptible Haemophilus influenzae Rd by Etest; assay type: functional
# In short: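 Etest MIC on HTM agar per CLSI, inoculum 3 × 10^8 to 4 × 10^8 CFU/ml, with strains grown on Vitox-supplemented chocolate agar at 37°C with 5% CO2. Imipenem and ampicillin MICs were tested in triplicate on separate days and reported as the range. ATCC 49247 and ATCC 10211 were the quality controls.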
# Haemophilus influenzae [3] = experiment: Antimicrobial activity against Haemophilus influenzae Rd transformed with ftsI gene from imipenem-resistant invasive nontypeable Haemophilus influenzae isolate 183 by Etest; assay type: functional
# In short: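 Recipient strain Rd (ATCC 51907) was electroporated with the PCR-amplified full-length ftsI gene plus flanking DNA from strain 183, then selected on HTM agar with 4 μg/ml imipenem. Imipenem MIC was then read by Etest on HTM agar per CLSI, in triplicate on separate days, and reported as a range.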
# Haemophilus influenzae [4] = experiment: Antimicrobial activity against imipenem-resistant invasive nontypeable Haemophilus influenzae isolate 183 by Etest; assay type: functional
# In short: (§2)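 Imipenem MIC read by Etest on Haemophilus test medium (HTM) agar following CLSI guidelines; inoculum about 3 × 10^8 to 4 × 10^8 CFU/ml. H. influenzae ATCC 49247 and ATCC 10211 served as quality controls. Interpretation used CLSI breakpoints. Strains were maintained on Vitox-supplemented chocolate agar at 37°C with 5% CO2.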
# Haemophilus influenzae [5] = experiment: Antimicrobial activity against imipenem-resistant invasive nontypeable Haemophilus influenzae isolate 184 by Etest; assay type: functional; in short: as §2
# Haemophilus influenzae [6] = experiment: Antimicrobial activity against imipenem-susceptible invasive nontypeable Haemophilus influenzae isolate 187 by Etest; assay type: functional; in short: as §2
# Haemophilus influenzae [7] = experiment: Antimicrobial activity against imipenem-susceptible invasive nontypeable Haemophilus influenzae isolate 244 by Etest; assay type: functional; in short: as §2
# Haemophilus influenzae [8] = experiment: Antimicrobial activity against imipenem-susceptible invasive nontypeable Haemophilus influenzae isolate 248 by Etest; assay type: functional; in short: as §2
# Haemophilus influenzae [9] = experiment: Antimicrobial activity against Haemophilus influenzae ATCC 10211 by Etest; assay type: functional; in short: as §1
# Haemophilus influenzae [10] = experiment: Antimicrobial activity against imipenem-resistant invasive nontypeable Haemophilus influenzae isolate 183 at 1.56 uM by Etest; assay type: functional, organism-based
# In short: (§3)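 CCCP was made up as a 100 mM DMSO stock and added to HTM agar at final 3.12, 1.56, 0.781 or 0.390 μM. Imipenem Etest was run on these plates per CLSI on HTM agar.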
# Haemophilus influenzae [11] = experiment: Antimicrobial activity against imipenem-resistant invasive nontypeable Haemophilus influenzae isolate 184 at 1.56 uM by Etest; assay type: functional, organism-based; in short: as §3
# Haemophilus influenzae [12] = experiment: Antimicrobial activity against imipenem-resistant invasive nontypeable Haemophilus influenzae isolate 183 by Etest in presence of 0.781 uM efflux pump inhibitor carbonyl cyanide m-chlorophenyl-hydrazone; assay type: functional, organism-based; in short: as §3
# Haemophilus influenzae [13] = experiment: Antimicrobial activity against imipenem-resistant invasive nontypeable Haemophilus influenzae isolate 184 by Etest in presence of 0.781 uM efflux pump inhibitor carbonyl cyanide m-chlorophenyl-hydrazone; assay type: functional, organism-based; in short: as §3
# Haemophilus influenzae [14] = experiment: Antimicrobial activity against imipenem-resistant invasive nontypeable Haemophilus influenzae isolate 183 by Etest in presence of 0.390 uM efflux pump inhibitor carbonyl cyanide m-chlorophenyl-hydrazone; assay type: functional, organism-based; in short: as §3
# Haemophilus influenzae [15] = experiment: Antimicrobial activity against imipenem-resistant invasive nontypeable Haemophilus influenzae isolate 184 by Etest in presence of 0.390 uM efflux pump inhibitor carbonyl cyanide m-chlorophenyl-hydrazone; assay type: functional, organism-based; in short: as §3
# Haemophilus influenzae [16] = experiment: Antimicrobial activity against imipenem-resistant invasive nontypeable Haemophilus influenzae isolate 183 by standard broth dilution method; assay type: functional
# In short: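 Imipenem MIC by CLSI standard broth dilution method; inoculum 5 × 10^5 CFU/ml.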
# Haemophilus influenzae [17] = experiment: Antimicrobial activity against imipenem-resistant invasive nontypeable Haemophilus influenzae isolate 184 by standard broth dilution method; assay type: functional
# In short: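 Broth dilution MIC per CLSI standard procedure. Inoculum 5 × 10^5 CFU/ml, lower than the Etest inoculum. Strain first grown on Vitox-supplemented chocolate agar at 37°C with 5% CO2. Beta-lactamase checked by nitrocefin stick test.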
Structure (SMILES),MIC (Haemophilus influenzae [1]),MIC (Haemophilus influenzae [2]),MIC (Haemophilus influenzae [3]),MIC (Haemophilus influenzae [4]),MIC (Haemophilus influenzae [5]),MIC (Haemophilus influenzae [6]),MIC (Haemophilus influenzae [7]),MIC (Haemophilus influenzae [8]),MIC (Haemophilus influenzae [9]),Activity (Haemophilus influenzae [10]),Activity (Haemophilus influenzae [11]),Activity (Haemophilus influenzae [12]),Activity (Haemophilus influenzae [13]),Activity (Haemophilus influenzae [14]),Activity (Haemophilus influenzae [15]),MIC (Haemophilus influenzae [16]),MIC (Haemophilus influenzae [17])
CC1(C)S[C@@H]2[C@H](NC(=O)[C@H](N)c3ccccc3)C(=O)N2[C@H]1C(=O)O [AMPICILLIN],0.125 µg/mL,0.064 µg/mL,0.38 µg/mL,0.75 µg/mL,0.5 µg/mL,0.19 µg/mL,0.25 µg/mL,0.125 µg/mL,–,–,–,–,–,–,–,–,–
CO/N=C(\C(=O)N[C@@H]1C(=O)N2C(C(=O)O)=C(COC(C)=O)CS[C@H]12)c1csc(N)n1 [CEFOTAXIME],0.016 µg/mL,0.5 µg/mL,–,0.047 µg/mL,0.125 µg/mL,0.047 µg/mL,0.016 µg/mL,0.016 µg/mL,–,–,–,–,–,–,–,–,–
CO/N=C(\C(=O)N[C@@H]1C(=O)N2C(C(=O)O)=C(CSc3nc(=O)c(O)nn3C)CS[C@H]12)c1csc(N)n1 [CEFTRIAXONE],–,< 0.016 µg/mL,< 0.016 µg/mL,0.032 µg/mL,–,–,–,–,–,–,–,–,–,–,–,–,–
O=C(N[C@H](CO)[C@H](O)c1ccc([N+](=O)[O-])cc1)C(Cl)Cl [CHLORAMPHENICOL],0.25 µg/mL,–,–,0.38 µg/mL,0.5 µg/mL,0.38 µg/mL,0.38 µg/mL,0.38 µg/mL,–,–,–,–,–,–,–,–,–
C[C@@H](O)[C@H]1C(=O)N2C(C(=O)O)=C(SCCNC=N)C[C@H]12 [IMIPENEM ANHYDROUS],0.5 µg/mL,0.38 µg/mL,4 µg/mL,≥ 32 µg/mL,≥ 32 µg/mL,1.5 µg/mL,0.5 µg/mL,0.25 µg/mL,1.5 µg/mL,inactive,inactive,Active,Active,Active,Active,2 µg/mL,1 µg/mL
